Calls of active or inactive are those of the source. No cut-off for these calls is given here.
Legend:
Mus musculus [1] = test: Anti-inflammatory activity in FVB mouse with zymosan-induced sterile peritonitis assessed as reduction in PMN infiltration in peritoneal inflammatory exudates at 10 ng, ip measured at 4 hrs dosed 10 mins before zymosan challenge by light microscopy and flow cytometry; type: functional
Method in brief: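 Male FVB mice, 6–8 weeks old, were dosed i.p. with 10 ng in saline with 0.1% EtOH, then zymosan 1 mg/mouse i.p. 10 min later. Peritoneal lavage was collected at 4 h in PBS without Ca/Mg. Leukocytes were enumerated by light microscopy and flow cytometry. Mean ± SEM, n = 4 mice per treatment.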

Homo sapiens [2] = species on record: Homo sapiens; test: Inhibition of LTB4-induced cell adhesion to fibronectin in human primary PMN at 0.1 to 10 nM pre-incubated for 10 mins followed by LTB4 stimulation by flow cytometry; type: functional; conditions: in the assay text read “flow chamber assay with microscopy” for “flow cytometry”
Method in brief: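 Purified human PMN were pretreated 10 min at room temperature, then stimulated with 10 nM LTB4 for 10 min at room temperature. Cells at 1 × 10^6/mL were perfused over fibronectin-coated chambers at 0.5 mL/min for 5 min. Adherent cells were counted in six random fields by imaging. Three independent experiments; paired t test versus vehicle.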

Mus musculus [3] = test: Anti-inflammatory activity in FVB mouse with zymosan-induced sterile peritonitis assessed as reduction in PGF2alpha in peritoneal inflammatory exudates at 10 ng, ip dosed 10 mins before zymosan challenge by LC-MS/MS based targeted lipid mediator metabololipidomics; type: functional
Method in brief: (§1)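 Male FVB mice, 6–8 weeks old, received 10 ng i.p. in saline with 0.1% EtOH as vehicle, then zymosan 1 mg/mouse i.p. 10 min later. Peritoneal lavage was taken at 4 h in PBS without Ca/Mg. Eicosanoids were measured by LC/MS-MS after solid-phase extraction, identified with at least six diagnostic ions and quantified against linear calibration curves. Mean ± SEM, n = 4 mice per group.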

Mus musculus [4] = test: Anti-inflammatory activity in FVB mouse with zymosan-induced sterile peritonitis assessed as reduction in PGD2 in peritoneal inflammatory exudates at 10 ng, ip dosed 10 mins before zymosan challenge by LC-MS/MS based targeted lipid mediator metabololipidomics; type: functional; method in brief: as §1
Mus musculus [5] = test: Anti-inflammatory activity in FVB mouse with zymosan-induced sterile peritonitis assessed as reduction in TXB2 in peritoneal inflammatory exudates at 10 ng, ip dosed 10 mins before zymosan challenge by LC-MS/MS based targeted lipid mediator metabololipidomics; type: functional; method in brief: as §1
Homo sapiens [6] = species on record: Homo sapiens; test: Inhibition of IL8-induced chemotaxis of human primary PMN at 0.01 to 100 nM pre-incubated for 15 mins followed by IL8 stimulation by PrestoBlue fluorescence assay
Homo sapiens [7] = species on record: Homo sapiens; test: Inhibition of LTB4-induced chemotaxis of human primary PMN at 0.01 to 100 nM pre-incubated for 15 mins followed by LTB4 stimulation by PrestoBlue fluorescence assay
[8] = Inhibition of IL8-induced chemotaxis of human primary PMN at 0.01 to 100 nM pre-incubated for 15 mins followed by IL8 stimulation by PrestoBlue fluorescence assay
[9] = Inhibition of LTB4-induced chemotaxis of human primary PMN at 0.01 to 100 nM pre-incubated for 15 mins followed by LTB4 stimulation by PrestoBlue fluorescence assay

SMILES | inhibition (INH) (Mus musculus [1]) [%] | inhibition (Homo sapiens [2]) | inhibition (Mus musculus [3]) | inhibition (Mus musculus [4]) | inhibition (Mus musculus [5]) | inhibition (Homo sapiens [6]) | inhibition (Homo sapiens [7]) | inhibition (INH) (Mus musculus [3]) [%] | inhibition (INH) (Mus musculus [4]) [%] | inhibition (INH) (Mus musculus [5]) [%] | inhibition (INH) [8] [%] | inhibition (INH) [9] [%]
CC/C=C\C[C@H](O)\C=C/C=C/C=C/[C@H](O)C/C=C\C/C=C\CCC(=O)O | 54 | Active | Active | Active | Active | Active | Active |  |  |  |  | 
O=C(O)CC/C=C\C/C=C\C[C@@H](O)/C=C/C=C/C=C\[C@@H](O)C/C=C\CCO | 43 | Active |  |  |  |  |  | 43 | 27 | 48 | 23 | 19
